Measured values reported in ChEMBL document CHEMBL2016458, “Design and optimization of quinazoline derivatives as melanin concentrating hormone receptor 1 (MCHR1) antagonists” (Bioorg Med Chem Lett, 2012).
In brackets after ≈: the same amount, converted by molar mass.

molecular target: T1, Melanin-concentrating hormone receptor 1 (Homo sapiens, UniProt Q99705); test: biochemical; assay type: cell-based, CHO-K1; conditions: not given
T1 sequence (Q99705 whole entry): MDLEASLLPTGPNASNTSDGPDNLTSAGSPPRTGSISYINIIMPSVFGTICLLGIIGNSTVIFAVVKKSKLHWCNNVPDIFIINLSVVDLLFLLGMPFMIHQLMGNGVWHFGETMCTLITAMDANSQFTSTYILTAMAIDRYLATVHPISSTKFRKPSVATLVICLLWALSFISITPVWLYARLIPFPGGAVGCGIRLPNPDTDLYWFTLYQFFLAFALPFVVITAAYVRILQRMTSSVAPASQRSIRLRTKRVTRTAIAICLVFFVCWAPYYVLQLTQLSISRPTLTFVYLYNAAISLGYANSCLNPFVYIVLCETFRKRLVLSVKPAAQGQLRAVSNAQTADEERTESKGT

`Cc1nc(N2CCC(C)(O)CC2)nc2ccc(NC(=O)COc3ccc(Cl)cc3)cc12` and `Cc1nc(N2CCN(C)CC2)nc2ccc(NC(=O)COc3ccc(Cl)cc3)cc12` are within 1.5-fold of each other in IC50: 237 nM for the first, 220 nM for the second.

`Cc1nc(N2CCC(N3CCCC3=O)CC2)nc2ccc(NC(=O)COc3ccc(OC(F)(F)F)cc3)cc12` and `Cc1nc(N2CCC(N)CC2)nc2ccc(NC(=O)COc3ccc(OC(F)(F)F)cc3)cc12` are within 1.5-fold of each other in IC50: 19 nM for the first, 22 nM for the second.

First: Cc1nc(N2CCC(O)(c3ccc(F)cc3)CC2)nc2ccc(NC(=O)COc3ccc(OC(F)(F)F)cc3)cc12
Second: Cc1nc(N2CCC(O)(c3cccc(F)c3)CC2)nc2ccc(NC(=O)COc3ccc(OC(F)(F)F)cc3)cc12
The IC50 of the first is 4.2-fold lower: 150 nM for the first, 635 nM for the second.

Going from `Cc1nc(N2CCC(O)CC2)nc2ccc(NC(=O)C(C)(C)Oc3ccc(Cl)cc3)cc12` to `Cc1nc(N2CCC(C(=O)NC(C)C)CC2)nc2ccc(NC(=O)COc3ccc(Cl)cc3)cc12`, the IC50 falls from > 10000 nM to 15 nM. The second is the more potent here.

Going from `Cc1nc(N2CCC(O)(c3ccccc3)CC2)nc2ccc(NC(=O)COc3ccc(OC(F)(F)F)cc3)cc12` to `Cc1nc(N2CCC(O)(C(N)=O)CC2)nc2ccc(NC(=O)COc3ccc(OC(F)(F)F)cc3)cc12`, the IC50 rises from 354 nM to 636 nM (1.8-fold). The first is the more potent here.

Going from `Cc1nc(N2CCCCC2)nc2ccc(NC(=O)COc3ccc(Cl)cc3)cc12` to `Cc1nc(N2CCC(N3CCCC3)CC2)nc2ccc(NC(=O)COc3ccc(Cl)cc3)cc12`, the IC50 falls from 180 nM to 20 nM (9-fold). The second is the more potent here.

Compared with `Cc1nc(N2CCN(C3CCOCC3)CC2)nc2ccc(NC(=O)COc3ccc(OC(F)(F)F)cc3)cc12`, `Cc1nc(N2CCN(C(=O)C3CCC3)CC2)nc2ccc(NC(=O)COc3ccc(OC(F)(F)F)cc3)cc12` is 12-fold higher in IC50: 7 nM for the first, 84 nM for the second.

Compared with `Cc1nc(N2CCC(O)(C3CCC3)CC2)nc2ccc(NC(=O)COc3ccc(OC(F)(F)F)cc3)cc12`, `Cc1nc(N2CCC(C(=O)C3CC3)CC2)nc2ccc(NC(=O)COc3ccc(OC(F)(F)F)cc3)cc12` is 7.9-fold lower in IC50: 79 nM for the first, 10 nM for the second. The second is the more potent here.

`CCN1CCN(c2nc(C)c3cc(NC(=O)COc4ccc(Cl)cc4)ccc3n2)CC1` and `Cc1nc(N2CCN(CC(C)(C)C)CC2)nc2ccc(NC(=O)COc3ccc(Cl)cc3)cc12` are within 1.5-fold of each other in IC50: 690 nM for the first, 782 nM for the second.

Compared with `Cc1nc(N2CCC(C(=O)NC(C)C)CC2)nc2ccc(NC(=O)COc3ccc(OC(F)(F)F)cc3)cc12`, `Cc1nc(N2CCN(C(=O)C(C)C)CC2)nc2ccc(NC(=O)COc3ccc(OC(F)(F)F)cc3)cc12` is 2.1-fold higher in IC50: 17 nM for the first, 36 nM for the second. The first is the more potent here.

`Cc1nc(N2CCN(C(=O)C3CCC3)CC2)nc2ccc(NC(=O)COc3ccc(Cl)cc3)cc12` and `Cc1nc(N2CCN(C(=O)C3CCCC3)CC2)nc2ccc(NC(=O)COc3ccc(Cl)cc3)cc12` are within 1.5-fold of each other in IC50: 325 nM for the first, 305 nM for the second.

Compared with `Cc1nc(N2CCC(NC(=O)C(C)C)CC2)nc2ccc(NC(=O)COc3ccc(Cl)cc3)cc12`, `Cc1nc(N2CCC(NC(=O)NC(C)C)CC2)nc2ccc(NC(=O)COc3ccc(Cl)cc3)cc12` is 2.1-fold lower in IC50: 15 nM for the first, 7 nM for the second.

`Cc1nc(N2CCN(C(=O)CC(C)C)CC2)nc2ccc(NC(=O)COc3ccc(Cl)cc3)cc12` showed an IC50 of 141 nM.

test system: not listed separately; test: Solubility of the compound in 5% DMSO and 95% PBS after overnight incubation using plate shaker; assay type: physicochemical; conditions: 5% DMSO and 95% PBS; read-out: solubility
How it was run: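 A 10 mM DMSO stock was diluted into PBS to a final 500 µM (5% DMSO). The mix was left to precipitate overnight at RT on a plate shaker, then centrifuged. Supernatant absorbance was read at 260, 280 and 620 nm. Solubility is the absorbance ratio of PBS supernatant to an acetonitrile reference (100 and 500 µM). The 620 nm reading was used to exclude visible contamination.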

Compared with `Cc1nc(N2CCN(C(=O)C3CCC3)CC2)nc2ccc(NC(=O)COc3ccc(OC(F)(F)F)cc3)cc12`, `Cc1nc(N2CCC(C(=O)NC(C)C)CC2)nc2ccc(NC(=O)COc3ccc(Cl)cc3)cc12` is 33-fold higher in solubility: 4 µM (≈ 2.17 µg/mL) for the first, 132 µM (≈ 65.5 µg/mL) for the second.

`Cc1nc(N2CCC(NC(=O)C(C)C)CC2)nc2ccc(NC(=O)COc3ccc(Cl)cc3)cc12` gave a solubility of 205 µM (≈ 102 µg/mL).

same assay, conditions: buffer

For `Cc1nc(N2CCC(NC(=O)NC(C)C)CC2)nc2ccc(NC(=O)COc3ccc(Cl)cc3)cc12`, the solubility was “Insoluble”.

molecular target: hERG (KCNH2) (Homo sapiens, UniProt Q12809); test: Inhibition of human ERG at 1 uM; conditions: not given
Sequence (Q12809 whole entry): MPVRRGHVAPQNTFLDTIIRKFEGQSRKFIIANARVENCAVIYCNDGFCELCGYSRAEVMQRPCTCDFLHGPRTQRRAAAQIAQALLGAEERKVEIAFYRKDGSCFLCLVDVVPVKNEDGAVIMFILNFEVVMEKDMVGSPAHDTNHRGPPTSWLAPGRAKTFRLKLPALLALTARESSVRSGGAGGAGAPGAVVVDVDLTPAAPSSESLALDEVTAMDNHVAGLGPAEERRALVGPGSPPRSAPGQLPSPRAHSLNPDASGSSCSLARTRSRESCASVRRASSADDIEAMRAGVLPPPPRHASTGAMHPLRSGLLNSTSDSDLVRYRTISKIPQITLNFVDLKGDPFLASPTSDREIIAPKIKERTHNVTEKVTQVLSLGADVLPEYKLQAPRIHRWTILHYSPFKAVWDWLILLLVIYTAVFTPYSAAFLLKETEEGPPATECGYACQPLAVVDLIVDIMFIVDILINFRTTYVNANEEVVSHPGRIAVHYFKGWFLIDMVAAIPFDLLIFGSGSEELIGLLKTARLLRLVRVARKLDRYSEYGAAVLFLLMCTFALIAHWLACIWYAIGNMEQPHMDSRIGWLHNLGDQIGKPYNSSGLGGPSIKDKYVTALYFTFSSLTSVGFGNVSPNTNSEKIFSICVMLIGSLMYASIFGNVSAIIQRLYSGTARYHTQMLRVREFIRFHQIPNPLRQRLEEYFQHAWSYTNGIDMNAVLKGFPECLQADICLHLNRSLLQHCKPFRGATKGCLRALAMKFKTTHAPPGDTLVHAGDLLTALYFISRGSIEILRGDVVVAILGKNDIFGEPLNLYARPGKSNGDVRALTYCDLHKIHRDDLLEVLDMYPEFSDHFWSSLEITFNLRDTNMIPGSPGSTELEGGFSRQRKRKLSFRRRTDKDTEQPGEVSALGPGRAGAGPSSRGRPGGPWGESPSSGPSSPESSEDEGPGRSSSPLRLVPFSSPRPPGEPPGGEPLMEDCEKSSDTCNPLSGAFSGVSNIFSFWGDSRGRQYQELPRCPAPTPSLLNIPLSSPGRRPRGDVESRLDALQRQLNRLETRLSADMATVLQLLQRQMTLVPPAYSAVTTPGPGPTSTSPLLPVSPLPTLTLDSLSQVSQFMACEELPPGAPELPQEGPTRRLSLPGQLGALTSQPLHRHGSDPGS

Compared with `Cc1nc(N2CCC(O)(C3CCC3)CC2)nc2ccc(NC(=O)COc3ccc(OC(F)(F)F)cc3)cc12`, `Cc1nc(N2CCC(C(=O)C3CC3)CC2)nc2ccc(NC(=O)COc3ccc(OC(F)(F)F)cc3)cc12` is higher in inhibition at 1 µM: 31% for the first, 32% for the second.

molecular target: Voltage-gated inwardly rectifying potassium channel KCNH2 (Homo sapiens, UniProt Q12809); test: not given; conditions: not given
Sequence (Q12809 whole entry): as above

Compared with `Cc1nc(N2CCC(N3CCCC3=O)CC2)nc2ccc(NC(=O)COc3ccc(OC(F)(F)F)cc3)cc12`, `Cc1nc(N2CCC(N3CCCC3)CC2)nc2ccc(NC(=O)COc3ccc(Cl)cc3)cc12` is 8.2-fold lower in IC50: 3700 nM for the first, 450 nM for the second.

test system: not listed separately; test: Metabolic stability in mouse liver microsomes assessed as compound remaining at 10 uM after 30 mins by HPLC analysis; assay type: ADME, Microsome; conditions: read-out: Stability
How it was run: (§1)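 Compound at 10 µM was incubated with 1 mg/ml mouse or pooled human liver microsomes in 0.1 M phosphate buffer, pH 7.4. Reaction was started with NADPH and run 30 min at 37 °C. Result is % parent remaining.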

Going from `Cc1nc(N2CCN(C(=O)C3CCC3)CC2)nc2ccc(NC(=O)COc3ccc(OC(F)(F)F)cc3)cc12` to `Cc1nc(N2CCC(C(=O)NC(C)C)CC2)nc2ccc(NC(=O)COc3ccc(Cl)cc3)cc12`, the remaining at 0.5 h, 10 µM falls from 69% to 11%.

`Cc1nc(N2CCC(NC(=O)C(C)C)CC2)nc2ccc(NC(=O)COc3ccc(Cl)cc3)cc12` showed a remaining at 0.5 h, 10 µM of 9%.

test system: not listed separately; test: Stability in mouse blood assessed as compound remaining after 30 mins by HPLC analysis; assay type: ADME, tissue-based; conditions: read-out: Stability

Going from `Cc1nc(N2CCN(C(=O)C3CCC3)CC2)nc2ccc(NC(=O)COc3ccc(OC(F)(F)F)cc3)cc12` to `Cc1nc(N2CCC(C(=O)NC(C)C)CC2)nc2ccc(NC(=O)COc3ccc(Cl)cc3)cc12`, the remaining at 0.5 h rises from 45% to 49%.

molecular target: T1, Melanin-concentrating hormone receptor 1; test: Antagonist activity at human MCHR1 expressed in CHO-K1 cells assessed as inhibition of MCH peptide mediated response measuring [3H]inositol phosphate production by IP3-SPA-YSI assay; assay type: functional, cell-based; conditions: not given

Going from `Cc1nc(N2CCC(C)(O)CC2)nc2ccc(NC(=O)COc3ccc(Cl)cc3)cc12` to `Cc1nc(N2CCN(C)CC2)nc2ccc(NC(=O)COc3ccc(Cl)cc3)cc12`, the IC50 rises from 827 nM to 3800 nM (4.6-fold). The first is the more potent here.

First: Cc1nc(N2CCC(N3CCCC3=O)CC2)nc2ccc(NC(=O)COc3ccc(OC(F)(F)F)cc3)cc12
Second: Cc1nc(N2CCC(N)CC2)nc2ccc(NC(=O)COc3ccc(OC(F)(F)F)cc3)cc12
The IC50 of the first is 20-fold lower: 4 nM for the first, 80 nM for the second. The first is the more potent here.

Going from `Cc1nc(N2CCC(O)(c3ccc(F)cc3)CC2)nc2ccc(NC(=O)COc3ccc(OC(F)(F)F)cc3)cc12` to `Cc1nc(N2CCC(O)(c3cccc(F)c3)CC2)nc2ccc(NC(=O)COc3ccc(OC(F)(F)F)cc3)cc12`, the IC50 rises from 55 nM to 100 nM (1.8-fold). The first is the more potent here.

Compared with `Cc1nc(N2CCC(O)CC2)nc2ccc(NC(=O)C(C)(C)Oc3ccc(Cl)cc3)cc12`, `Cc1nc(N2CCC(C(=O)NC(C)C)CC2)nc2ccc(NC(=O)COc3ccc(Cl)cc3)cc12` is lower in IC50: > 10000 nM for the first, 25 nM for the second.

Going from `Cc1nc(N2CCC(O)(c3ccccc3)CC2)nc2ccc(NC(=O)COc3ccc(OC(F)(F)F)cc3)cc12` to `Cc1nc(N2CCC(O)(C3CCC3)CC2)nc2ccc(NC(=O)COc3ccc(OC(F)(F)F)cc3)cc12`, the IC50 falls from 67 nM to 27 nM (2.5-fold).

First: Cc1nc(N2CCCCC2)nc2ccc(NC(=O)COc3ccc(Cl)cc3)cc12
Second: Cc1nc(N2CCC(N3CCCC3)CC2)nc2ccc(NC(=O)COc3ccc(Cl)cc3)cc12
The IC50 of the first is 3.8-fold higher: 305 nM for the first, 81 nM for the second. The second is the more potent here.

`Cc1nc(N2CCN(C3CCOCC3)CC2)nc2ccc(NC(=O)COc3ccc(OC(F)(F)F)cc3)cc12` and `Cc1nc(N2CCN(C(=O)C3CCC3)CC2)nc2ccc(NC(=O)COc3ccc(OC(F)(F)F)cc3)cc12` are within 1.5-fold of each other in IC50: 31 nM for the first, 45 nM for the second.

Compared with `Cc1nc(N2CCC(C(=O)NC(C)C)CC2)nc2ccc(NC(=O)COc3ccc(OC(F)(F)F)cc3)cc12`, `Cc1nc(N2CCC(C(=O)C3CC3)CC2)nc2ccc(NC(=O)COc3ccc(OC(F)(F)F)cc3)cc12` is 1.6-fold higher in IC50: 9 nM for the first, 14 nM for the second.

Going from `Cc1nc(N2CCN(C(=O)C3CCC3)CC2)nc2ccc(NC(=O)COc3ccc(Cl)cc3)cc12` to `Cc1nc(N2CCN(C(=O)C3CCCC3)CC2)nc2ccc(NC(=O)COc3ccc(Cl)cc3)cc12`, the IC50 rises from 158 nM to 350 nM (2.2-fold).

Going from `Cc1nc(N2CCN(CC(C)(C)C)CC2)nc2ccc(NC(=O)COc3ccc(Cl)cc3)cc12` to `Cc1nc(N2CCN(C(=O)CC(C)C)CC2)nc2ccc(NC(=O)COc3ccc(Cl)cc3)cc12`, the IC50 falls from 246 nM to 160 nM (1.5-fold). The second is the more potent here.

Compared with `Cc1nc(N2CCC(NC(=O)C(C)C)CC2)nc2ccc(NC(=O)COc3ccc(Cl)cc3)cc12`, `Cc1nc(N2CCC(NC(=O)NC(C)C)CC2)nc2ccc(NC(=O)COc3ccc(Cl)cc3)cc12` is 14-fold lower in IC50: 54 nM for the first, 4 nM for the second.

`Cc1nc(N2CCN(C(=O)C(C)C)CC2)nc2ccc(NC(=O)COc3ccc(OC(F)(F)F)cc3)cc12` showed an IC50 of 33 nM.

molecular target: T1, Melanin-concentrating hormone receptor 1; test: Antagonist activity at human MCHR1 expressed in CHO-K1 cells assessed as inhibition of MCH peptide mediated response measuring [3H]inositol phosphate production at 10 uM by IP3-SPA-YSI assay; assay type: functional, cell-based; set-up: scale not given: the % may be the effect or the level left; conditions: not given

`Cc1nc(N2CCC(O)(C(N)=O)CC2)nc2ccc(NC(=O)COc3ccc(OC(F)(F)F)cc3)cc12` gave an Activity of 72%.

test system: not listed separately; test: Metabolic stability in human liver microsomes assessed as compound remaining at 10 uM after 30 mins by HPLC analysis; assay type: ADME, Microsome; conditions: read-out: Stability
How it was run: as §1

First: Cc1nc(N2CCN(C(=O)C3CCC3)CC2)nc2ccc(NC(=O)COc3ccc(OC(F)(F)F)cc3)cc12
Second: Cc1nc(N2CCC(C(=O)NC(C)C)CC2)nc2ccc(NC(=O)COc3ccc(Cl)cc3)cc12
The remaining at 0.5 h, 10 µM of the first is lower: 52% for the first, 70% for the second.

`Cc1nc(N2CCC(NC(=O)C(C)C)CC2)nc2ccc(NC(=O)COc3ccc(Cl)cc3)cc12` showed a remaining at 0.5 h, 10 µM of 23%.
